Series [1] has as its target T1, Cathepsin G (Homo sapiens, UniProt P08311).
T1 sequence (P08311 whole entry): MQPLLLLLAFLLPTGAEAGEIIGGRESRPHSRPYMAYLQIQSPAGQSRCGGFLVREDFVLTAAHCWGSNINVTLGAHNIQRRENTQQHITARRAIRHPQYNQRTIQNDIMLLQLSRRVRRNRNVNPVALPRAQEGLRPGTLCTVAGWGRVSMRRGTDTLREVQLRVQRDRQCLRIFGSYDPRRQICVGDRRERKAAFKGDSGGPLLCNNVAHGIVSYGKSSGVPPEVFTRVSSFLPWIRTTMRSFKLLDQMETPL
The series is described as follows: Inhibition of cathepsin G at pH 7.5 in HEPES buffer containing 200 mM NaCl with substrate Suc-Ala-Ala-Pro-Phe-pNA. A digest of the protocol:
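Wells pre-equilibrated at 37 °C >10 min before enzyme start. A405 followed 15 min. Eight concentrations over a 200-fold span. Ki from competitive fit of vi/vc versus [I].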

Series [2] deals with T2, Neutrophil elastase (Homo sapiens, UniProt P08246).
T2 sequence (P08246 whole entry): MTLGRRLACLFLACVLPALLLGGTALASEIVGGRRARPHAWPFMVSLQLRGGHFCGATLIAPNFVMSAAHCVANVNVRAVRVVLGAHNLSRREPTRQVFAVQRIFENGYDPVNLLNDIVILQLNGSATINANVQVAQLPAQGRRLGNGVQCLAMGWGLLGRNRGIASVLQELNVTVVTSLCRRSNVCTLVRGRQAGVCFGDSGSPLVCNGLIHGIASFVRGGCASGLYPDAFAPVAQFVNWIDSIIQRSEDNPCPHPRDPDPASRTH
The series is described as follows: Inhibitory activity against human leukocyte elastase.

The target in series [3] is Prothrombin (Homo sapiens, UniProt P00734). The series is described as follows: Inhibition of thrombin at pH 7.5 in HEPES buffer containing 200 mM NaCl with substrate Bz-Phe-Val-Arg-pNA. A digest of the protocol:
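Reaction started with enzyme after >10 min equilibration. A405 rise recorded 15 min. Eight compound levels over a 200-fold range. Ki from competitive-model fit of vi/vc.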

Series [4] addresses T2, Neutrophil elastase. The series is described as follows: Binding Affinity to inhibit HLE. A digest of the protocol: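 Purified human leukocyte elastase (3 nM final) with 10 µM […] (below Km 200 µM) in 50 mM HEPES, 200 mM NaCl, pH 7.5, 0.3% DMSO. Inhibitor and substrate pre-equilibrated at 37 °C for >10 min, then enzyme added. A405 read for 15 min. Eight inhibitor levels spanning a 200-fold range. Ki from fit of vi/vc to the competitive-inhibition equation.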

Series [5] deals with T3, Neutrophil elastase (Homo sapiens) (UniProt P08246).
T3 sequence (whole entry): T2 sequence (P08246 whole entry)
The settings on record: 0.2 uM.

The target in series [6] is T3, Neutrophil elastase (Homo sapiens). The note with it: 0.5 uM.
The target is the same in series [7]. The settings on record: 1 uM.
Substrate in series [8]: O=C(O)COc1cc(Cc2cc(OCc3ccccc3)c(Cc3cc(OCc4ccccc4)c(Cc4cc(OCc5ccccc5)c(Cc5cc(OCc6ccccc6)c(Cc6cc(O)ccc6OCC(=O)O)cc5OCC(=O)O)cc4OCC(=O)O)cc3OCC(=O)O)cc2OCC(=O)O)c(OCc2ccccc2)cc1CO
The note with it: 0.5 uM.

Substrate in series [9]: O=C(O)COc1cc(Cc2cc(OCc3ccccc3)c(Cc3cc(OCc4ccccc4)c(Cc4cc(OCc5ccccc5)c(Cc5cc(OCc6ccccc6)c(Cc6cc(O)ccc6OCC(=O)O)cc5OCC(=O)O)cc4OCC(=O)O)cc3OCC(=O)O)cc2OCC(=O)O)c(OCc2ccccc2)cc1CO
The note with it: 1 uM.

Substrate in series [10]: O=C(O)COc1cc(Cc2cc(OCc3ccccc3)c(Cc3cc(OCc4ccccc4)c(Cc4cc(OCc5ccccc5)c(Cc5cc(OCc6ccccc6)c(Cc6cc(O)ccc6OCC(=O)O)cc5OCC(=O)O)cc4OCC(=O)O)cc3OCC(=O)O)cc2OCC(=O)O)c(OCc2ccccc2)cc1CO
The settings on record: 0.2 uM.

Turning to `COc1ccc(OCC(=O)O)c(Cc2cc(O)c(Cc3cc(OCC(=O)O)c(Cc4cc(O)c(Cc5cc(OCC(=O)O)c(Cc6cc(O)c(C)cc6OC)cc5OC)cc4OC)cc3OC)cc2OC)c1`, the values for the Ki in [1], in series [2] and in series [3] were over 15 µM, 1.3 µM and over 15 µM, respectively.
As to `COc1cc(CO)c(OCc2ccccc2)cc1Cc1cc(OC)c(Cc2cc(OC)c(Cc3cc(OC)c(Cc4cc(OC)c(Cc5cc(O)ccc5OCC(=O)O)cc4OCc4ccccc4)cc3OCC(=O)O)cc2OCc2ccccc2)cc1OCC(=O)O`, the Ki (usually the dissociation constant of the complex between target and ligand, obtained from inhibition or displacement) is 1.5 µM in series [1], 0.2 µM in series [2] and over 15 µM in series [3].
Take `O=C(O)COc1cc(Cc2cc(OCc3ccccc3)c(Cc3cc(OCc4ccccc4)c(Cc4cc(OCc5ccccc5)c(Cc5cc(OCc6ccccc6)c(Cc6cc(O)ccc6OCC(=O)O)cc5OCC(=O)O)cc4OCC(=O)O)cc3OCC(=O)O)cc2OCC(=O)O)c(OCc2ccccc2)cc1CO`: the Ki in series [1] is over 15 µM; in [2], 0.12 µM; in series [4], 0.19 µM; in [3], over 15 µM. Besides, the Vm in [5], in [6] and in series [7] was 0.2 µM throughout.
`COc1ccc(OCC(=O)O)c(Cc2cc(OCCCc3ccccc3)c(Cc3cc(OCC(=O)O)c(Cc4cc(OCCCc5ccccc5)c(Cc5cc(OCC(=O)O)c(Cc6cc(OCCCc7ccccc7)c(C)cc6OC)cc5OC)cc4OC)cc3OC)cc2OC)c1`: the inhibition constant (Ki) in series [1] was over 15 µM; in series [2], 0.1 µM; in series [3], 1.7 µM.
In the same order, the values of `O=C(O)COc1cc(Cc2cc(OCc3ccccc3)c(Cc3cc(OCc4ccccc4)c(Cc4cc(OCc5ccccc5)c(Cc5cc(O)ccc5OCC(=O)O)cc4OCC(=O)O)cc3OCC(=O)O)cc2OCC(=O)O)c(OCc2ccccc2)cc1CO` are over 15 µM, 0.13 µM and 0.75 µM.
The matching figures for `O=C(O)COc1cc(Cc2cc(OCc3ccccc3)c(Cc3cc(OCc4ccccc4)c(Cc4cc(O)ccc4OCC(=O)O)cc3OCC(=O)O)cc2OCC(=O)O)c(OCc2ccccc2)cc1CO`: over 15 µM, 8.3 µM and over 15 µM.
The matching figures for `COCCOCOc1cc(Cc2cc(OC)c(Cc3cc(OC)c(Cc4cc(OC)c(Cc5cc(OC)c(Cc6cc(OC)ccc6OCC(=O)O)cc5OCOCCOC)cc4OCC(=O)O)cc3OCOCCOC)cc2OCC(=O)O)c(OC)cc1C`: over 15 µM, 1 µM and 0.24 µM.
In the case of `COc1ccc(OCC(=O)O)c(Cc2cc(OCC3CCCCC3)c(Cc3cc(OCC(=O)O)c(Cc4cc(OCC5CCCCC5)c(Cc5cc(OCC(=O)O)c(Cc6cc(OCC7CCCCC7)c(C)cc6OC)cc5OC)cc4OC)cc3OC)cc2OC)c1`, the inhibition constant (Ki) in series [1] is over 15 µM; in series [2], 0.02 µM; in series [3], over 15 µM.
Take `COc1ccc(OCC(=O)O)c(Cc2cc(OCCCCCc3ccccc3)c(Cc3cc(OCC(=O)O)c(Cc4cc(OCCCCCc5ccccc5)c(Cc5cc(OCC(=O)O)c(Cc6cc(OCCCCCc7ccccc7)c(C)cc6OC)cc5OC)cc4OC)cc3OC)cc2OC)c1`: the Ki is over 15 µM in series [1], 0.017 µM in [2] and 1.4 µM in series [3].
`CC(C)(C)c1cc2c(OCC(=O)O)c(c1)Cc1cc(C(C)(C)C)cc(c1OCC(=O)O)Cc1cc(C(C)(C)C)cc(c1OCC(=O)O)Cc1cc(C(C)(C)C)cc(c1OCC(=O)O)Cc1cc(C(C)(C)C)cc(c1OCC(=O)O)Cc1cc(C(C)(C)C)cc(c1OCC(=O)O)Cc1cc(C(C)(C)C)cc(c1OCC(=O)O)Cc1cc(C(C)(C)C)cc(c1OCC(=O)O)C2`: in [2], the affinity corresponds to a Ki of 1.3 µM.

B1: Neutrophil elastase (Homo sapiens), P08246 (protein)
chain: T2 sequence (P08246 whole entry)
Take B1: the values for the Km in series [8], in series [9] and in series [10] were 1.1 µM, 2.3 µM and 0.77 µM, respectively.

Values taken from ChEMBL document CHEMBL1130189, “Anionic- and lipophilic-mediated surface binding inhibitors of human leukocyte elastase” (J Med Chem, 1997).
